# GPR7 antagonist – antagonists of human GPR7 (neuropeptides B/W receptor 1); P48145; GPR7-expressing cells, fluorescence antagonist assay; inhibition, % at 4.4 µM; hit rate 1.1% among 290,000; in the data active means inhibition above about 16%, passing the limit was not always enough;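 further: cells stimulated with the agonist NPW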
# OX1R antag-1 – antagonists of human orexin 1 receptor (OX1R). inhibition, % at 6.6 µM. OX1R-expressing cells, FRET antagonist read-out. hit rate 1.8% among 330,000; in the data active means inhibition mostly above about 38%, no sharp cut-off; inactive means mostly below about 40%
# Target sequence (O43613 whole entry, looked up): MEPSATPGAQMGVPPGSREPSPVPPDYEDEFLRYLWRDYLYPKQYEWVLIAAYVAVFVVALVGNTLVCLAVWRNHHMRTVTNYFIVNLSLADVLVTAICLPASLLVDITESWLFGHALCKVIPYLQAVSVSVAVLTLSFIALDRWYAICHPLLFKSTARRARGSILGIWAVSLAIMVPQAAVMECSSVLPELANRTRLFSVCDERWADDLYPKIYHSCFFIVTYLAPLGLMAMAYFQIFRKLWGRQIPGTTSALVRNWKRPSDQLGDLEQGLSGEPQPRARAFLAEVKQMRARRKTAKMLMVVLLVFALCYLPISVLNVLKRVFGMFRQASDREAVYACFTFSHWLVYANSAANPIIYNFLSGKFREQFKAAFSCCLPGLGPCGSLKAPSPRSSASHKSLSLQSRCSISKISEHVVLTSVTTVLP
# OX1R antag-2 – human HCRTR1 antagonism; hit rate 0.43% among 330,000; CHO/OX1R cells, Fluo-8 calcium fluorescence, orexin A; inhibition, % at 5 µM; AID 434989; O43613;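 active means inhibition above its plate's threshold, mean inhibition of all tested compounds on the plate plus 3 SD, cut at about 37% in these data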
# TAAR1 antag – antagonists of human TAAR1. CHO RD-HGA16 TAAR1, Fluo-8 calcium fluorescence, antagonist. AID 624466. inhibition, % at 3 µM. hit rate 1.5% among 360,000. Q96RJ0;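 active means inhibition above a per-plate cutoff, the mean inhibition of test compounds on that plate plus 3 SD, cut at about 49% in these data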
#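 Test system: RD-HGA16 CHO cells with stable hTAAR1 and Gα16 / Probe or stimulus: EC80 β-phenethylamine stimulus / Times: seeding 17-24 h prior, 75-min 37 °C, 30-min RT dye loading / Detection: Fluo-8 calcium-sensitive fluorescence / Read-out basis: % inhibition scaled between DMSO and EC80 PEA controls / Repeats: singlicate, one well per test compound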
# CHO parental Ca – counter-screen: ATP calcium response change in parental CHO cells. hit rate 0.63% among 330,000. parental CHO-K1, ATP-induced calcium, Fluo-8 fluorescence. AID 463079. inhibition, % at 5.6 µM;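 active means inhibition above that plate's mean sample inhibition plus 3 SD, cut at about 26% in these data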
#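 Assay system – parental CHO cells · Reagent – ATP stimulus · Detection – intracellular calcium via Fluo-8 no-wash fluorescent dye · Evaluation – percent inhibition of ATP-evoked calcium rise, normalized to controls · Controls – ATP wells versus no-ATP DMSO wells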
# TAAR1 ag – agonists of human TAAR1; hit rate 0.99% among 360,000; AID 624467; Q96RJ0; activation, % at 3 µM; CHO RD-HGA16 TAAR1, Fluo-8 calcium fluorescence; vehicle wells 0%, saturating PEA agonist 100%;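 active means activation above the mean activation of all test compounds in the run plus 3 SD, cut at about 38% in these data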
#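 System: CHO RD-HGA16 cells carrying human TAAR1 plus Gα16; Incubation: 17-24 h seeding, 75 min 37 °C dye, 30 min RT; Measured by: Fluo-8 fluorescence, 5 s baseline then 140 s kinetic read; Control set: DMSO and PEA EC100; Replication: single well for each compound.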
# Numbers stand for hits; . = inactive; / = not tested or not shown. A selection: hits, their analogues and other compounds. The true share with any hit is near 4.6%.
SMILES,GPR7 antagonist,OX1R antag-1,OX1R antag-2,TAAR1 antag,CHO parental Ca,TAAR1 ag
CCCCCOC(=O)c1c(N)n(CCOC)c2nc3ccccc3nc12,.,.,.,.,.,.
Cc1ccc(-c2noc(CSc3nnnn3C3CCCCC3)n2)cc1,.,.,.,.,37.9,.
CCOc1ccccc1NC(=O)COC(=O)c1ccc(S(=O)(=O)N2CCCC2)cc1,/,/,/,58.9,/,.
C/C=C(/C)C(=O)O[C@@H]1[C@H](OC(=O)C=C(C)C)c2c(ccc3ccc(=O)oc23)OC1(C)C,.,.,.,.,.,.
CC(C)C[C@H](NC(=O)c1nc[nH]c1C(=O)NCC(=O)OC(C)(C)C)C(=O)OCc1ccccc1,/,.,.,.,.,.
C[C@@H]1C=CCCO[C@]12C(=O)N(Cc1ccc(F)cc1)c1cccc(Br)c12,/,/,/,.,/,.
Cc1cccc(NC(=O)C2(c3ccccc3)CCOCC2)c1,.,.,.,.,.,.
CC(NS(=O)(=O)c1ccc(OCC(=O)NCc2cccnc2)cc1)c1ccccc1 (centres undefined),.,.,.,.,.,.
CC(=O)c1ccc(S(=O)(=O)N2CCNC(=O)C2)cc1,/,.,.,.,.,.
Cc1cccc(N2CCN(C(=O)c3cc(S(=O)(=O)N(C)C)ccc3N3CCCC3)CC2)c1C,.,.,.,.,.,.
Cc1ccc2nc3ccc(N4CCCC4)nn3c(=O)c2c1,.,78,.,.,.,.
COc1ccc(-c2nn3c(-c4ccc(F)cc4)nnc3s2)cc1,.,.,.,.,.,.
CCOC(=O)c1c(NC(=O)C2C3CCC(O3)C2C(=O)O)sc2c1CCCC2 (centres undefined),.,.,.,.,.,.
CCn1c(/C=C/c2ccccc2[N+](=O)[O-])nc2ccccc2c1=O,.,53,.,.,.,.
NC(=O)c1cccc(-c2coc3c(C(=O)NCc4cccnc4)cccc23)c1,/,/,/,.,/,.
O=C(Oc1ccc(C(=S)N2CCOCC2)cc1)c1ccc(Br)cc1,.,.,.,.,.,.
O=C(C[C@H]1C/C=C\C[C@H](Cc2ccc(F)cc2)C(=O)O[C@@H](c2ccccc2)CNC1=O)N[C@H](CO)Cc1ccccc1,/,.,.,.,.,55
Cc1cc(C)nc(SCC(=O)Nc2ccnc3ccccc23)n1,.,.,.,.,36,.
O=C(Nc1ccc(CN2CCOCC2)cc1)c1ccc2ccccc2c1,.,.,.,.,.,.
CCCN(CCC)CC(O)Cn1c2ccccc2c2ccccc21 (centres undefined),.,.,.,.,.,.
CCN1CCN(c2oc(COc3ccc(Cl)cc3)nc2C#N)CC1,.,.,.,.,.,.
COC(=O)C1=C(C)N(Cc2ccccc2)C(=NCC(C)C)N[C@H]1c1cccc(F)c1,/,.,.,.,.,44
CC(=O)Nc1cccc(NC(=O)CSc2nnc3ccc(-c4cccnc4)nn23)c1,/,75,.,.,.,.
Cc1ccc(NC(=O)c2cccc(S(=O)(=O)NCc3ccccc3)c2)nc1,/,58.8,.,.,.,.
Cc1ccccc1C(=O)N1CCN(c2ccc(NC(=O)CSc3ccc(Cl)cc3)cc2)CC1,.,.,.,52.7,31.2,.
SMILES,GPR7 antagonist,OX1R antag-1,OX1R antag-2,TAAR1 antag,CHO parental Ca,TAAR1 ag
Brc1ccc(NCc2cccc3ccccc23)nc1,.,.,.,.,.,.
COc1ccc(C(O)c2ncc(-c3ccccc3)[nH]2)cc1F (centres undefined),/,/,/,.,/,.
Cc1ccc(CNC(=O)c2ccc(N(C)S(=O)(=O)c3ccccc3)cc2)cc1,.,.,.,.,.,.
O=C(COC(=O)c1ccc2c(c1)S(=O)(=O)c1ccccc1C2=O)NC1CC1,.,51,.,.,.,.
O=C(NN=Cc1cc(Cl)ccc1[N+](=O)[O-])c1cccc2ccccc12,/,/,/,.,/,.
c1cncc(CSc2nnc3ccc(-c4ccncc4)nn23)c1,.,39,.,.,.,.
Cc1nc(-c2ccc(F)cc2)c(CC(=O)N2CCN(S(=O)(=O)c3ccccc3Br)CC2)s1,.,.,.,.,.,.
O=C(CSc1nnc2ccc(-c3ccncc3)nn12)c1cccs1,.,44,.,.,.,.
O=C(Nc1ccc(S(=O)(=O)N2CCCC2)cc1)c1ccc([N+](=O)[O-])o1,/,34.2,.,/,.,/
O=S1(=O)N[C@H](Cc2ccccc2)COc2cccc(NCCO)c21,/,/,/,.,/,.
COc1ccc(S(=O)(=O)n2nc(OC(C)=O)cc2N)cc1,.,.,.,.,.,.
Cc1ccc(C(C)(C)C)cc1S(=O)(=O)Nc1cccc(C(=O)N2CCN(c3ccccn3)CC2)c1,/,/,/,60.9,/,.
COc1ccc(CNC(=O)CN2C(=O)c3ccc([N+](=O)[O-])cc3C2=O)cc1,.,76,.,.,.,.
CC(C)Cn1c(/C=C/c2ccco2)nc2ccccc21,.,.,.,.,.,.
COc1cc2c(cc1OC)[C@](C)(c1ccccc1)C[C@@H]2NCC=C(C)C,/,/,/,.,/,.
O=C(C[C@H]1C/C=C\CC[C@H](Cc2ccc(F)cc2)C(=O)O[C@@H](c2ccccc2)CNC1=O)N[C@H](CO)Cc1ccccc1,/,.,.,56,.,53
COc1ccc(CNC(=O)C(C)N(Cc2ccccc2OC)C(=O)c2snc(C(N)=O)c2N)cc1 (centres undefined),.,.,.,51.4,.,.
Cc1ccc(-c2nc(CSCC(=O)N3CCCC3)c(C)o2)cc1,.,.,.,.,.,.
Cc1cccc(NC(=O)CCc2ccc(C)o2)c1,.,.,.,.,.,.
CCCCOc1ccc(C(=O)NC2CCCCN(CCC)C2=O)cc1 (centres undefined),/,/,/,.,/,.
CCOC(=O)[C@]12CCCC=C1N(Cc1ccc3c(c1)OCO3)C(=O)[C@H](CC(=O)NCCCN1CCCC1=O)C2,/,/,/,.,/,.
COc1ccc(CN2CC[C@H]3C=CC[C@@H](C(=O)NCCc4ccccc4)[C@H]3C2=O)cc1OC,/,70,.,.,.,.
Cc1ccc(-c2nc3cccnc3o2)cc1NC(=O)COc1ccc(C(C)(C)C)cc1,.,.,.,69,40,.
C/C(=N\NC(=O)c1cc(Br)ccc1O)c1cccc(NC(=O)c2ccccc2F)c1,.,59.2,.,.,.,.
